# Measurements gathered from unrelated publications.
# Cell line: K562
# Read-out: cell growth or viability
SMILES,assay,setting,IC50 [µM]
N/C(=N\O)c1ccc(-c2cc(CNc3cccc4cccnc34)on2)cc1,MTS,72 h,86.6
CN1CCC(NC2CCc3[nH]c4c(C(N)=O)ccc(-c5ccccc5Cl)c4c3C2)CC1 (centres unmarked),,96 h,0.0214
O=c1cc(OCc2cc(-c3ccc(C(F)(F)F)cc3)no2)c2ccccc2o1,MTS,72 h,> 100
O=C(NO)c1ccc(Cn2cnc3c(Nc4ccc(Cl)cc4)ncnc32)cc1,MTT,72 h,13.8
c1ccc(-c2cc(CNc3cccc4cccnc34)on2)nc1,MTS,72 h,79.7
CC(C)=CCc1ncc(/C=C2\NC(=O)[C@H](C(C)C)NC2=O)[nH]1,MTT,,> 15
Cc1sc2c(c1C)C(c1ccc(Cl)cc1)=N[C@@H](CC(=O)NCCCCNC(=O)COc1cccc3c1C(=O)N(C1CCC(=O)NC1=O)C3=O)c1nnc(C)n1-2 (some centres unmarked),CCK-8,72 h,0.73
COc1ccc(Nc2ncnc3c2ncn3Cc2ccc(C(=O)NO)cc2)cc1,MTT,72 h,3.7
COc1cccc2c1C(=O)c1c(O)c3c(c(O)c1C2=O)C[C@@](O)(C(=O)CO)C[C@@H]3O[C@H]1C[C@H](N)[C@H](O)[C@H](C)O1,,,0.13
O=C(NO)c1ccc(Cn2cnc3c(Nc4ccc(F)c(Cl)c4)ncnc32)cc1,MTT,72 h,7.35
C=CC(C)(C)c1[nH]cnc1/C=C1/NC(=O)[C@H](C(C)C)NC1=O,MTT,,1.77
